One compound from PMC5644278 (Alzheimer's & Dementia : Translational Research & Clinical …, 2016) can be followed below.

Molecules are shown by their SMILES.

Common to all, as to type: in vivo, human
Data set [1] in a line: Plasma pharmacokinetics after single intranasal dose of Gln-1062. The following applies: for half-life / AUC(0-inf) / Cmax: male, human, inhaled or intranasal.
Data set [2] concerns healthy male subjects. Briefly: Treatment emergent adverse events, single dose study. The note with it: galantamine 16 mg oral.
In data set [3] the test system is healthy male subjects. Briefly: VAS nausea, single dose. The following applies: healthy elderly males.
For data set [4], the system named is healthy male subjects. The data set can be described thus: NeuroCart test battery, overall pharmacodynamic effects. The following applies: galantamine 16 mg oral; healthy elderly males. Summed up:
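Double-blind study in healthy nonsmoking elderly men (cohorts 3–4, 12 on active drug). A single oral 16 mg dose was given at the same time as the other cohort treatments, with elderly double-placebo controls. Battery: N-back, Stroop, adaptive tracking, Bond–Lader VAS, pharmaco-EEG, eye movements, pupil size, body sway, face encoding/recognition and VVLT. Two baseline runs, then 1–6, 8 and 10 h post-dose. VVLT ran at 1 h 30 min only; face recognition predose and at 1 h 45 min. Analysis by mixed-model ANOVA with fixed factor treatment.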

For the compound `COc1ccc2c3c1O[C@H]1C[C@@H](O)C=C[C@@]31CCN(C)C2` [galantamine], the half-life is about 10 h in data set [1]; 9.85 h in data set [1] (5.5 mg); 7.94 h in data set [1] (11 mg); 8.71 h in data set [1] (22 mg); 9.24 h in data set [1] (33 mg); 11.1 h in data set [1] (44 mg). In addition, the AUC(0-inf) was 268 ng·h/mL in data set [1] (5.5 mg); 367 ng·h/mL in data set [1] (11 mg); 799 ng·h/mL in data set [1] (22 mg); 1190 ng·h/mL in data set [1] (33 mg); 1530 ng·h/mL in data set [1] (44 mg). For the same compound, the maximum concentration (Cmax) came out at 17.6 ng/mL in data set [1] (5.5 mg); 27.7 ng/mL in data set [1] (11 mg); 46.5 ng/mL in data set [1] (22 mg); 76.1 ng/mL in data set [1] (33 mg); 74.7 ng/mL in data set [1] (44 mg). In addition, in data set [1] (over the Gln-1062 intranasal dose levels), the “Tmax for galantamine after administration of Gln-1062” value was in the range of 2.3 to 4.7 h. For the same compound, the “Cold sweat or hyperhidrosis, incidence” value in the data set on healthy male subjects [2] is given as 33.3%. In the data set with healthy male subjects [2] (healthy elderly males), the “Nausea, incidence” value is reported as 33.3%. The “Diarrhea, incidence” value in the data set with healthy male subjects [2] (healthy elderly subjects) worked out at 8.3%. Moreover, the “Vomiting, incidence” value in the data set on healthy male subjects [2] (healthy elderly subjects) worked out at 41.7%. Further, the “peak of nausea (VAS nausea), time after administration” value in the data set on healthy male subjects [3] amounted to 2 h. In addition, in the data set with healthy male subjects [4], the “pharmacodynamic effects compared with placebo” value was “did not induce any measurable pharmacodynamic effects”.
